Reference: ChEMBL document CHEMBL1268859, “Diarylheptanoids from the Rhizomes of Curcuma kwangsiensis” (J Nat Prod, 2010)

System: RAW264.7
Test: Antiinflammatory activity in mouse RAW264.7 cells assessed as inhibition of LPS-induced NO production by MTT assay
Format: functional, cell-based
Settings: in the assay text read “Griess assay” for “MTT assay”
In short: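 RAW 264.7 mouse macrophages in RPMI 1640 with 10% heat-inactivated FBS, penicillin and streptomycin, seeded 1 × 10⁵ cells/well, adhered 2 h at 37 °C, 5% CO₂. Stimulated with LPS 1 µg/mL for 24 h with or without test agents at various concentrations (DMSO, 0.2% v/v final). Supernatant nitrite read with Griess reagent against a nitrite standard line. MTT viability after 24 h.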

Row | Compound | IC50
1 | Oc1ccc(/C=C/CC[C@@H](O)CCc2ccc(O)cc2)cc1 | 16.1 µM
2 | Oc1ccc(/C=C/CC[C@H](O)CCc2ccc(O)c(O)c2)cc1 | 42 µM
3 | Oc1ccc(/C=C/CC[C@@H](O)CCc2ccc(O)c(O)c2)cc1 | 20.6 µM
4 | Oc1ccc(CCCC[C@H](O)CCc2ccc(O)c(O)c2)cc1 | 5.83 µM
5 | Oc1ccc(CCCC[C@@H](O)CCc2ccc(O)c(O)c2)cc1 | 9.66 µM
6 | Oc1ccc(CC[C@H](O)CC/C=C/c2ccccc2)cc1O | 7.34 µM
7 | CC(=O)O[C@@H](CC/C=C/c1ccc(O)cc1)CCc1ccc(O)c(O)c1 | 6.54 µM
8 | CC(=O)O[C@H](CC/C=C/c1ccc(O)cc1)CCc1ccc(O)c(O)c1 | 15.6 µM
9 | CC(=O)O[C@@H](CCCCc1ccc(O)cc1)CCc1ccc(O)c(O)c1 | 49.5 µM
10 | CC(=O)O[C@H](CCCCc1ccc(O)cc1)CCc1ccc(O)c(O)c1 | 28.5 µM
11 | O=C(CC/C=C/c1ccc(O)cc1)CCc1ccc(O)cc1 | 8.93 µM
12 | O=C(CCCCc1ccc(O)cc1)CCc1ccc(O)cc1 | 5.58 µM
13 | COc1cc(CCC(=O)CCCCc2ccc(O)cc2)ccc1O | 10.6 µM
14 | COc1cc(CCC(=O)/C=C/CCc2ccc(O)cc2)ccc1O | 2.69 µM
15 | Oc1ccc(/C=C/CC[C@H](O)CCc2ccc(O)cc2)cc1 | 9.83 µM
16 | Oc1ccc(CC[C@@H](O)CC/C=C/c2ccccc2)cc1O | 3.86 µM
17 | O=C(CC/C=C/c1ccccc1)CCc1ccc(O)cc1 | 6.98 µM
18 | O=C(/C=C/C=C/c1ccc(O)cc1)CCc1ccc(O)cc1 | 4.79 µM
19 | C[C@]12CCC(=O)C=C1CC[C@@H]1[C@@H]2[C@@H](O)C[C@@]2(C)[C@H]1CC[C@]2(O)C(=O)CO [HYDROCORTISONE] | 40.6 µM
20 | COc1ccc2c(c1)c(CC(=O)O)c(C)n2C(=O)c1ccc(Cl)cc1 [INDOMETHACIN] | 13 µM
